Compound activity deposited in PubChem BioAssay by Sanford-Burnham Center for Chemical Genomics.
A selection: hits, their analogues and other compounds. The true share with any hit is near 3.9%.
CHOP UPR activ: activators of apoptotic arm of unfolded protein response (CHOP) | 330,000 compounds, 0.34% hits | CHO-CHOP luciferase reporter, UPR activation, luminescence; percent of tunicamycin response over DMSO baseline | activation, % at 10 µM;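 active means at 10 µM dose, activation of 40% or more, normalized to positive control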;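 further: 100% = tunicamycin at 10 µg/mL and 0% = DMSO alone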
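Dosing – one dose, 10 µM in 0.5% DMSO · System – CHO-CHOP cells, stable luciferase reporter of PERK-eIF2a-CHOP signalling · Input – 500 cells/well · Control set – tunicamycin 10 µg/mL final as positive, DMSO-only wells as negative · Timing – 6 h compound treatment, 37 °C · Measure – % activation vs tunicamycin · Technique – luminescence read with Steady-Glo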
UPR XBP1 act: activators of adaptive arm of unfolded protein response (XBP1) | AID 463104 | activation, % at 20 µM | CHO-XBP1 luciferase reporter, IRE1-XBP1 UPR activation, luminescence; percent of tunicamycin response, DMSO as zero | 330,000 compounds, 0.33% hits;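 active means versus positive control, 20 µM dose yields 30% or more activation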;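 further: 100% = tunicamycin at 10 µg/mL and 0% = DMSO only wells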
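Material – CHO cell line with stable XBP1 luciferase reporter · Buffer or medium – F12 plus 10% FBS · Compound – single point, 20 µM final compound, 1% DMSO · Schedule – 16-18 h cell attachment at 37 °C, then 6 h compound exposure · Signal – Steady-Glo luminescence read · Benchmarks – high control tunicamycin 10 µg/mL final, low control DMSO vehicle only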
TIM10 inh: inhibits growth of TIM10 yeast strain; inhibition, % at 10 µM; 330,000 compounds, 1.4% hits; AID 463195; S. cerevisiae TIM10 strain growth, BacTiter-Glo luminescence, 24 h;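 active means inhibition of 40% or more at the single tested concentration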;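 further: wild-type TIM10 isogenic control strain grown at permissive 25 °C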
tim10-1 inh: tim10-1 yeast growth inhibition; AID 463190; inhibition, % at 20 µM; S. cerevisiae tim10-1 ts strain growth, BacTiter-Glo, 24 h; 330,000 compounds, 2.2% hits;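 active means inhibition of at least 40%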;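 further: mutant grown at 25 °C; 0% = DMSO wells with yeast and 100% = wells holding no yeast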
tim23-1 inh: inhibits growth of tim23-1 mutant yeast; inhibition, % at 20 µM; S. cerevisiae tim23-1 growth, BacTiter-Glo luminescence, 24 h; 330,000 compounds, 1.3% hits;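 active means growth inhibition of the mutant yeast at or above 50%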;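 further: temperature-sensitive mutant grown at 25 °C; plate controls were DMSO-treated mutant yeast for no effect and medium wells lacking yeast for full effect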
tim10-1 confirm: confirmation of tim10-1 mutant yeast growth inhibitors; shares compounds with tim10-1 inh; S. cerevisiae tim10-1 ts strain growth, BacTiter-Glo, 24 h; inhibition, % at 20 µM; 7,400 compounds, 56% hits; AID 463213;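 active means inhibition of yeast growth at or above a set limit in either of two repeat tests at 20 µM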;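 further: tim10-1 mutant grown at permissive 25 °C to find synthetic lethal compounds; 0% = DMSO yeast wells and 100% = medium wells without yeast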
An asterisk follows results filed as active; . = no result shown.

SMILES | CHOP UPR activ | UPR XBP1 act | TIM10 inh | tim10-1 inh | tim23-1 inh | tim10-1 confirm
COCCNC(=S)N/N=C(\C)c1cc2ccccc2o1 | 2 | 3 | 35 | 41* | 36 | 15
COc1cc(/C=N/NC(=O)c2nnn(-c3nonc3N)c2C(C)C)ccc1OCc1ccc(F)cc1 | 9 | -3 | 9 | 43* | 4 | -1
CCOC(=O)c1cnc2ccc(OCC)cc2c1NCc1ccccc1OC | 2 | 0 | 16 | 43* | 26 | 34*
CC(C)(C)c1ccc(C(=O)NCC(=O)NCC(C)(C)N2CCOCC2)cc1 | 2 | 0 | 14 | 11 | -14 | .
COc1cc(OC)c(C(=O)O/N=C(\N)c2cccc(C)c2)cc1OC | 3 | 3 | 28 | 48* | 36 | 41*
COc1ccc(Cl)cc1NC(=O)CN(C)C(=O)Cc1n[nH]c(=O)c2ccccc12 | 0 | -4 | 4 | -17 | 1 | .
O=C(Oc1coc(CSc2ncccn2)cc1=O)c1ccco1 | -2 | -2 | 29 | 22 | 16 | .
CC(C)(C)NC(=O)c1ccc(Sc2ccccc2)c([N+](=O)[O-])c1 | -1 | -2 | 16 | 42* | 27 | 20
NNc1nc2sc3c(c2c(=O)n1Cc1ccccc1)CCC3 | -1 | 0 | 18 | 54* | 24 | 22
Cc1ccc(NC(=O)c2cccc(OC(F)F)c2)c(OC(F)F)c1 | 1 | 2 | 16 | 32 | 30 | .
C1CCN(c2nc3nonc3nc2N2CCCCC2)CC1 | 0 | 0 | 7 | 18 | 16 | .
O=C(CN1C(=O)NC2(CCCCC2)C1=O)Nc1ccccc1N1CCCC1 | -1 | -2 | 1 | 9 | 4 | .
COc1ccc(C(=O)/C=C/c2ccccc2)c(O)c1 | 4 | 10 | 40 | 49* | 34 | 47*
Cc1noc(C)c1NC(=O)Nc1ccc2c(c1)C(=O)N([C@H](C)CO)C[C@H](C)[C@@H](CN(C)C(=O)NC1CCCCC1)O2 | 1 | -2 | -2 | 4 | -1 | .
CCOc1ccc(NC(=O)CSCc2cnn(-c3ccccc3)c2-n2cccc2)cc1 | 1 | -4 | 14 | 44* | 29 | 30*
COc1ccccc1/C=C1\SC(=S)N(NS(=O)(=O)c2ccc(C)cc2)C1=O | -1 | -3 | 17 | 44* | 40 | 18
N/C(=N\OC(=O)C12CC3CC(CC(C3)C1)C2)c1ccncc1 | 4 | 0 | 28 | 45* | 36 | 30
CCN(CC)S(=O)(=O)c1ccc(OC)c(NC(=O)CSCc2c(C)noc2C)c1 | 0 | -3 | 9 | 20 | 17 | .
COc1ccc2c(c1)C(=O)C(=O)N2CC1COc2ccccc2O1 (stereo not drawn) | 1 | 15 | 8 | 40 | 38 | .
O=C1c2ccccc2NC(c2ccc(-c3cccs3)o2)N1O (stereo not drawn) | 6 | -2 | 8 | 13 | 14 | .
CC(C)c1cc(C(C)C)c(S(=O)(=O)NNC(=O)c2ccncc2)c(C(C)C)c1 | 4 | 1 | 33 | 50* | 37 | 21
Cc1cc(C(=O)NN=C2CCCCCC2)c(C)o1 | -1 | 0 | 1 | 80* | 13 | 5
CN(CC(=O)NCC1CCCCC1)CC(=O)Nc1ccc(F)cc1 | 0 | 0 | 0 | 14 | 7 | .
CCCc1nnc2c(N(C)S(=O)(=O)c3ccc(C)cc3)nc3ccccc3n12 | 1 | 9 | 18 | 40* | 16 | 10
Cc1cc(C)cc(NC(=O)CSc2nc(=O)n(CCCN3CCOCC3)c3c2CCCC3)c1 | 0 | 3 | 2 | 2 | 17 | .
SMILES | CHOP UPR activ | UPR XBP1 act | TIM10 inh | tim10-1 inh | tim23-1 inh | tim10-1 confirm
Cc1ccccc1OCC(=O)Nc1ccc(S(=O)(=O)N2CCCC2)cc1 | 0 | -6 | 25 | 49* | 23 | 37*
Nc1c(C(=O)c2ccc(F)cc2)oc2ccccc12 | 2 | 2 | 25 | 45* | 30 | 22
COc1ccc(CCNc2cc(C)nc3c(-c4ccccc4)c(C)nn23)cc1OC | -1 | -4 | 18 | 43* | 25 | 20
CCOC(=O)/C=C/C(=O)Nc1cccc([N+](=O)[O-])c1 | 1 | -10 | 36 | 56* | 38 | 71*
Cc1cc(C(F)F)n2nc(C(=O)Nc3sc4c(c3C#N)CCC4)nc2n1 | 4 | -2 | 12 | 42* | 28 | 35*
S=C(Nc1ccccc1Cl)N(Cc1ccccc1)Cc1ccccn1 | 1 | 0 | 2 | 47* | 33 | 25
Cc1ccc(-c2noc(CN3CCN(C(c4ccccc4)c4ccccc4)CC3)n2)cc1 | 4 | -4 | 37 | 41* | 24 | 19
Cc1ccc2c(N)c(C(=O)N(c3ccccc3)c3ccccc3)sc2n1 | -4 | 0 | 26 | 44* | 13 | 24
Cc1ccc(-c2nnc(NC(=O)c3ccc([N+](=O)[O-])o3)o2)c(C)c1 | 0 | -1 | -19 | 9 | 7 | .
CCCCNC(=O)Cn1c(=O)c2c(ncn2CC)n(Cc2ccccc2)c1=O | 0 | 2 | 11 | -3 | 19 | .
O=C(CCN1C(=O)/C(=C\c2cccc(Br)c2)SC1=S)N1CCOCC1 | 11 | -4 | 6 | 13 | 24 | .
CC(C)(C)/C(COc1ccccc1[N+](=O)[O-])=N/O | 0 | -2 | -15 | -18 | 10 | .
Cc1cc(/C=C2\Sc3ccccc3N2C)cc(C)[n+]1CC1CCCO1 (stereo not drawn) | 7 | 2 | 20 | 57* | 23 | 26
C=CCNc1nc2ccccc2nc1NS(=O)(=O)c1cccc(C)c1 | 0 | -6 | -11 | 21 | 37 | .
N#CC1=C(N)Oc2cc3c(cc2C1c1ccc(Cl)cc1)OCO3 (stereo not drawn) | 0 | -1 | -11 | 43* | 29 | -11
O=C1[C@@H](Oc2ccccc2)[C@@H](c2cnc3ccccc3c2)N1c1ccccc1 | 0 | 18 | -15 | -14 | 29 | .
Cc1nc2ccccc2c2oc(C(=O)N3CC(C)CC(C)C3)cc12 (stereo not drawn) | 1 | 2 | 5 | 52* | 42 | -9
CCCCCCCCS(=O)c1sc2nc3c(cc2c1N)CCCC3 (stereo not drawn) | 0 | 0 | 28 | 42* | 43 | 50*
CCCCc1ccc(NC(=S)Nc2ccc(Nc3ccc(OC)cc3)cc2)cc1 | 3 | 7 | 20 | 45* | 34 | 35*
CCCCOc1ccc(C(=O)NCC(=O)N2CC=C(c3ccccc3)CC2)cc1 | -2 | -3 | -1 | 2 | 15 | .
Cc1ccc(C(=O)O/N=C(/c2nonc2N)N(C)C)cc1 | 3 | -3 | 25 | 67* | 31 | 62*
O=C(NCCCNC(=O)c1cnccn1)c1cccc(Cl)c1 | -1 | 1 | 6 | 2 | 6 | .
COc1ccc(C2CCCN2CC(O)COc2ccccc2C(C)C)cc1 (stereo not drawn) | -3 | 4 | 14 | 21 | 7 | .
O=C(O)c1ccc(N=Nc2c(O)ccc3ncccc23)cc1 | -2 | -10 | 15 | 42* | 37 | 34*
